In ChEMBL document CHEMBL4823260, “From High-Throughput Screening to Target Validation: Benzo[d]isothiazoles as Potent and Selective Agonists of Human Transient Receptor Potential Cation Channel Subfamily M Member 5 Possessing In Vivo Gastrointestinal Prokinetic Activity in Rodents” (J Med Chem, 2021):

Assays:
[1] = molecular target: T1, Transient receptor potential cation channel subfamily M member 5 (Homo sapiens, UniProt Q9NZQ8); assay: Agonist activity at human TRPM5 expressed in CHO-K1 cells maintained at 80 mV final holding potential by syncroPatch assay; assay type: cell-based
T1 sequence (Q9NZQ8 whole entry): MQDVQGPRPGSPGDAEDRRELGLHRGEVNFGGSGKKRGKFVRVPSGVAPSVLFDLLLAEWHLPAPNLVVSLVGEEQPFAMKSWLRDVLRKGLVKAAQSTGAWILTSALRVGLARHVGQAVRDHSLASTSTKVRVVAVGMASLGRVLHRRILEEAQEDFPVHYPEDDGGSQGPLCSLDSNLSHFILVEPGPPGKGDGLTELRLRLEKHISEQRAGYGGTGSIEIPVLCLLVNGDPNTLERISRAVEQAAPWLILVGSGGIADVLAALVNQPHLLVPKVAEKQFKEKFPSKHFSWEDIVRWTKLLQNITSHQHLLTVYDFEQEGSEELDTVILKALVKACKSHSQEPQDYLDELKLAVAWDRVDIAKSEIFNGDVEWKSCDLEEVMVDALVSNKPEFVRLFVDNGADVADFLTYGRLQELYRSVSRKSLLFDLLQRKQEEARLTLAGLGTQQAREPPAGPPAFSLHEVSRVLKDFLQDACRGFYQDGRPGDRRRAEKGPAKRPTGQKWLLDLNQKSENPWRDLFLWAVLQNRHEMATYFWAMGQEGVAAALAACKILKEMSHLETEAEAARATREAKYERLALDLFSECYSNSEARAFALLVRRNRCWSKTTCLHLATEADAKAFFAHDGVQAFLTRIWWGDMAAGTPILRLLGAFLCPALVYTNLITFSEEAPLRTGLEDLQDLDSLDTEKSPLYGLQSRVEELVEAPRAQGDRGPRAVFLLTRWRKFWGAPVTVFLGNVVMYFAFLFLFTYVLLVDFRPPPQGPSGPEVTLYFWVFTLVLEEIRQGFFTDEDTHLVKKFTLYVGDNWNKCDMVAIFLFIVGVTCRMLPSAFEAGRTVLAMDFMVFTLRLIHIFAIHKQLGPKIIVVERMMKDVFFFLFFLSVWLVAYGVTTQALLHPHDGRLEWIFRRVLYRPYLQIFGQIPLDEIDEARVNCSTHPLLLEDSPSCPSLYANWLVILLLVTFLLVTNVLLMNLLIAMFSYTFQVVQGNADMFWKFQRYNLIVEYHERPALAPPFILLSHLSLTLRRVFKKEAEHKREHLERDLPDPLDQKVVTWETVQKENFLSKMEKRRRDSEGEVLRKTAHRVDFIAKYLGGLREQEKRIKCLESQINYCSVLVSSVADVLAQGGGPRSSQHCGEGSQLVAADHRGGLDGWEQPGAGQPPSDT
How it was run: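 SyncroPatch 384 whole-cell recording at rt on CHO-K1 cells stably expressing human or mouse TRPM5. Intracellular solution had 2 mM Na-ATP and 5 μM free Ca2+. Cumulative doses 0.03–31.6 μM in 0.5% DMSO, 150 s each after 180 s vehicle. Current measured at the end of the +80 mV step, normalized to vehicle; pEC50 is the mean of ≥2 independent experiments.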

[2] = Intrinsic clearance in human liver microsomes assessed per mg protein incubated up to 30 mins in presence of NADPH by LC-MS/MS analysis; assay type: ADME, Microsome
[3] = Intrinsic clearance in mouse liver microsomes assessed per mg protein incubated up to 30 mins in presence of NADPH by LC-MS/MS analysis; assay type: ADME, Microsome

Cn1c(CNc2ccc(Cl)cc2)nc2ccccc21
EC50 [1]: > 31600 nM

CN(Cc1ncc(Cl)n1C)c1ccc2cnsc2c1
EC50 [1]: 85.1 nM

Cn1c(Cl)cnc1CNc1ccc2[nH]cnc2c1
EC50 [1]: > 31600 nM

Clc1cnc(CNc2ccc3sncc3c2)[nH]1
EC50 [1]: > 31600 nM

Cn1c(Cl)cnc1CNc1ccc2ocnc2c1
EC50 [1]: 16200 nM

Clc1cnc(CNc2ccc3sncc3n2)s1
EC50 [1]: 1170 nM | microsomal CLint [2]: 172 µL/min/mg | microsomal CLint [3]: 421 µL/min/mg

Clc1cnc(CNc2cnc3sncc3c2)s1
EC50 [1]: 6610 nM | microsomal CLint [2]: 84 µL/min/mg | microsomal CLint [3]: 163 µL/min/mg

CC(C)c1cnc(CNc2ccc3sncc3c2)s1
EC50 [1]: > 31600 nM

CN(Cc1ncc(Cl)n1C)c1cc2sncc2cc1Cl
EC50 [1]: 309 nM

Cn1c(CNc2ccc3sncc3c2)nc(Cl)c1Cl
EC50 [1]: > 31600 nM

CCN(Cc1ncc(Cl)n1C)c1ccc2sncc2c1
EC50 [1]: 468 nM

CN(Cc1ncc(Cl)s1)c1cc2cnsc2cc1Cl
EC50 [1]: 1620 nM

Cc1nnc(CNc2ccc3sncc3c2)s1
EC50 [1]: 19100 nM

CC(C)(Nc1ccc2sncc2c1)c1ncc(Cl)s1
EC50 [1]: > 31600 nM | microsomal CLint [2]: 173 µL/min/mg | microsomal CLint [3]: 250 µL/min/mg

Cn1ccnc1CNc1ccc2sncc2c1
EC50 [1]: 5130 nM

Cn1c(Cl)cnc1CNc1ccc2c(cnn2C)c1
EC50 [1]: 5250 nM

Cn1ccnc1CNc1ccc(Cl)cc1OCCC(F)(F)F
EC50 [1]: 2510 nM

Cc1nc(CNc2ccc3sncc3c2)sc1C
EC50 [1]: > 31600 nM

Cc1cc(NCc2ncc(Cl)s2)cc2cnsc12
EC50 [1]: > 31600 nM | microsomal CLint [2]: 169 µL/min/mg | microsomal CLint [3]: 434 µL/min/mg

Fc1cc(NCc2ncc(Cl)s2)cc2cnsc12
EC50 [1]: 1380 nM | microsomal CLint [2]: 202 µL/min/mg | microsomal CLint [3]: 612 µL/min/mg

Cn1c(Cl)cnc1CNc1ccc2oncc2c1
EC50 [1]: 3020 nM

Fc1cc2cnsc2cc1NCc1ncc(Cl)s1
EC50 [1]: 28.8 nM

N#Cc1ccc(CNc2ccc3sncc3c2)s1
EC50 [1]: > 31600 nM

Cn1c(Br)cnc1CNc1ccc2sncc2c1
EC50 [1]: 457 nM

Cc1cc2cnsc2cc1NCc1ncc(Cl)s1
EC50 [1]: 17.8 nM

Cn1c(Cl)cnc1CN(CC1CCCCC1)c1ccc2sncc2c1
EC50 [1]: > 31600 nM

c1csc(CNc2ccc3sncc3c2)n1
EC50 [1]: 4680 nM

Cc1cc2cnsc2cc1NCc1ncc(Cl)n1C
EC50 [1]: 38 nM

Cn1c(Cl)cnc1CNc1ccc2c(c1)nnn2C
EC50 [1]: > 31600 nM

Clc1cnc(CNc2cc3cnsc3cn2)s1
EC50 [1]: 468 nM | microsomal CLint [2]: 155 µL/min/mg | microsomal CLint [3]: 93 µL/min/mg

COc1ccc(N(C)Cc2ncc(Cl)n2C)cc1OC
EC50 [1]: > 31600 nM

Cn1c(Cl)ccc1CNc1ccc2sncc2c1
EC50 [1]: > 31600 nM

Clc1cnc(CNc2cccc3sncc23)s1
EC50 [1]: > 31600 nM

Cc1cc2sncc2cc1NCc1ncc(Cl)s1
EC50 [1]: 38.9 nM | microsomal CLint [2]: 157 µL/min/mg | microsomal CLint [3]: 148 µL/min/mg

Clc1cnc(CNc2ccc3sncc3c2Cl)s1
EC50 [1]: 1580 nM | microsomal CLint [2]: 174 µL/min/mg | microsomal CLint [3]: 258 µL/min/mg

Cc1cc2sncc2cc1N(C)Cc1ncc(Cl)s1
EC50 [1]: 5250 nM | microsomal CLint [2]: 562 µL/min/mg | microsomal CLint [3]: 748 µL/min/mg

CC(Nc1ccc2sncc2c1)c1ncc(Cl)s1 (configuration not stated)
EC50 [1]: 7590 nM

Cn1c(Cl)cnc1CNc1cc2sncc2cc1F
EC50 [1]: 102 nM

Cn1c(Cl)cnc1CN(CC1CC1)c1ccc2sncc2c1
EC50 [1]: 158 nM

CN(Cc1ncc(Cl)s1)c1ccc2sncc2c1
EC50 [1]: 447 nM

Cc1c(NCc2ncc(Cl)s2)ccc2sncc12
EC50 [1]: 1740 nM | microsomal CLint [2]: 178 µL/min/mg | microsomal CLint [3]: 508 µL/min/mg

Cn1c(Cl)cnc1CN(Cc1ccccc1)c1ccc2sncc2c1
EC50 [1]: > 31600 nM

Cn1c(Cl)cnc1CNc1ccc2cnsc2c1
EC50 [1]: 295 nM

Cc1cnc(CNc2ccc3sncc3c2)s1
EC50 [1]: 575 nM

Clc1cnc(COc2ccc3sncc3c2)s1
EC50 [1]: 832 nM | microsomal CLint [2]: 157 µL/min/mg | microsomal CLint [3]: 763 µL/min/mg

Cc1csc(CNc2ccc3sncc3c2)n1
EC50 [1]: > 31600 nM

Cn1c(Cl)cnc1CNc1ccc2scnc2c1
EC50 [1]: 13500 nM

CN(Cc1ncc(Cl)s1)c1cc2cnsc2cc1F
EC50 [1]: 2820 nM

O=C(Nc1ccc2sncc2c1)c1ncc(Cl)s1
EC50 [1]: > 31600 nM

CN(Cc1ncc(Cl)n1C)c1ccc2sncc2c1
EC50 [1]: 158 nM

Clc1cnc(CNc2cc3cnsc3cc2Cl)s1
EC50 [1]: 24.5 nM | microsomal CLint [2]: 149 µL/min/mg | microsomal CLint [3]: 527 µL/min/mg

Cn1c(Cl)cnc1CN1CC(CO)Cc2cccc(F)c21 (configuration not stated)
EC50 [1]: 5010 nM

Clc1cnc(CNc2cc(Cl)c3sncc3c2)s1
EC50 [1]: > 31600 nM | microsomal CLint [2]: 150 µL/min/mg | microsomal CLint [3]: 221 µL/min/mg

Clc1ccc(CNc2ccc3sncc3c2)s1
EC50 [1]: 2750 nM

Clc1cnc(CNc2cccc3cnsc23)s1
EC50 [1]: 1450 nM

Fc1c(NCc2ncc(Cl)s2)ccc2sncc12
EC50 [1]: 933 nM | microsomal CLint [2]: 247 µL/min/mg | microsomal CLint [3]: 448 µL/min/mg

c1ccc2sc(CNc3ccc4sncc4c3)nc2c1
EC50 [1]: > 31600 nM

CC(C)N(Cc1ncc(Cl)n1C)c1ccc2sncc2c1
EC50 [1]: 5130 nM

CCN(Cc1ncc(Cl)n1C)c1ccc(Br)cc1
EC50 [1]: 5130 nM

Fc1cc2sncc2cc1NCc1ncc(Cl)s1
EC50 [1]: 97.7 nM | microsomal CLint [2]: 142 µL/min/mg | microsomal CLint [3]: 312 µL/min/mg

FC(F)(F)c1cnc(CNc2ccc3sncc3c2)s1
EC50 [1]: 490 nM

CC(=O)N(Cc1ncc(Cl)n1C)c1ccc2sncc2c1
EC50 [1]: > 31600 nM

Cn1c(Cl)cnc1CNc1ccc2[nH]ncc2c1
EC50 [1]: 6030 nM

Cn1nc(CNc2ccc3sncc3c2)cc1C(F)(F)F
EC50 [1]: > 31600 nM

Cn1c(Cl)cnc1CNc1cc2sncc2cc1Cl
EC50 [1]: 11.2 nM

Clc1snnc1CNc1ccc2sncc2c1
EC50 [1]: 5250 nM

Cn1c(Cl)cnc1CN1CCc2ccccc21
EC50 [1]: 22900 nM
